The values below come from ChEMBL document CHEMBL1143480, “Bicyclic heteroarylpiperazines as selective brain penetrant 5-HT6 receptor antagonists” (Bioorg Med Chem Lett, 2005).

The Ki is the equilibrium dissociation constant of an inhibitor or competing ligand from its target. The low end stands for a stronger hold on the target, the high end for a looser hold on the target. The term ED50 denotes the dose that gives a 50% effect, or the effect in half of the subjects. One may read the pKb as −log10 of the Kb, conventionally taken in molar units. High values mean a low Kb, low ones a high Kb.

The target of assay [1] is T1, 5-hydroxytryptamine receptor 6 (Homo sapiens, UniProt P50406). Kind of assay: Displacement of [3H]LSD from human 5-hydroxytryptamine 6 receptor expressed in HeLa cells. It is filed as cell-based. Summed up: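 Human cloned 5-HT6 receptor expressed in HeLa cells. Binding measured by [3H]LSD displacement and reported as pKi. Each value is the mean of at least three experiments, each within 0.3 of the mean.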
A general note: Displacement assays read how much labelled ligand stays bound in the presence of the test substance.

The target in assay [2] is 5-hydroxytryptamine receptor 6 (Rattus norvegicus) (UniProt P31388). Kind of assay: (§1) In vivo binding assay against rat 5-hydroxytryptamine 6 receptor using [125I]-SB-258,585. It is filed as functional, organism-based. Summed up:
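Ex vivo assay. Rats were given vehicle or antagonist orally with a 4 h pretreatment, then killed. Striatum was removed and homogenised, and a binding assay with a selective 5-HT6 radioligand was run on the tissue. Potency is expressed as oral ED50 (mg/kg).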

The target in assay [3] is 5-hydroxytryptamine receptor 6 (Rattus norvegicus, UniProt P31388). Kind of assay: Binding affinity against 5-hydroxytryptamine 6 receptor of rat striatum. It is filed as tissue-based.
For assay [4], the target named is T1, 5-hydroxytryptamine receptor 6. Kind of assay: Binding affinity against 5-hydroxytryptamine 6 receptor of human caudate.
For assay [5] the target is unchanged. The settings on record: HeLa.
In assay [6] the target is 5-hydroxytryptamine receptor 6 (Rattus norvegicus) (UniProt P31388). The assay is described as §1. It is filed as organism-based. Summed up:
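Ex vivo assay: rats were dosed orally with vehicle or antagonist and killed after a 4 h pretreatment. Striatum was removed and homogenised, and a binding assay with the selective 5-HT6 radioligand was run on the tissue. ED50 was expressed as mg/kg po.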

Chain of 5-hydroxytryptamine receptor 6 (Rattus norvegicus) (P31388 whole entry): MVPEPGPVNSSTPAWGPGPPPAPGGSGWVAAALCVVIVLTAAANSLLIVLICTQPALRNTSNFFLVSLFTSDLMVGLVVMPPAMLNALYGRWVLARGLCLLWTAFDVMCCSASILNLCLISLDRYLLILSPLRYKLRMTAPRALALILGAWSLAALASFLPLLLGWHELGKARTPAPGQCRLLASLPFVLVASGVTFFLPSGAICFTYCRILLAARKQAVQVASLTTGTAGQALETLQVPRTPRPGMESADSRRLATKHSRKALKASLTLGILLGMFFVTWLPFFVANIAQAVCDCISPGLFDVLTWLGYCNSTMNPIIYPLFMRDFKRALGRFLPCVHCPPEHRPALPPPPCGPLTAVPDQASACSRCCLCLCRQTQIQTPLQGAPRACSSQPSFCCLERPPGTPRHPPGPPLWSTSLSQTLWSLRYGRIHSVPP
T1 sequence (P50406 whole entry): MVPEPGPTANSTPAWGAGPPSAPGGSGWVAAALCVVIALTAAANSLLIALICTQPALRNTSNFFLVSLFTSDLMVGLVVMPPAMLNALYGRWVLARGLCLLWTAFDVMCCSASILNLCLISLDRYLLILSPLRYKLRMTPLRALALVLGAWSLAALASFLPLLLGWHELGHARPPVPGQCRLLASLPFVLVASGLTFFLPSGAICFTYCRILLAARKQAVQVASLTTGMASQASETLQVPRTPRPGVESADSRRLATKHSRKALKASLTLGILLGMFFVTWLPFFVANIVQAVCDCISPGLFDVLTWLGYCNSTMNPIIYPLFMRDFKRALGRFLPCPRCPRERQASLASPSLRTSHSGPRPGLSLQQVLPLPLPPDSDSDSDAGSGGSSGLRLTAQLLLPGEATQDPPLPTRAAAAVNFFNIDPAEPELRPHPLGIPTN
Chain of 5-hydroxytryptamine receptor 6 (Rattus norvegicus, UniProt P31388) (P31388 whole entry): as the sequence (P31388 whole entry) above

With `O=S(=O)(c1ccc(Cl)cc1)n1ccc2c(N3CCNCC3)cccc21`, the Ki in assay [1] was 2 nM.

`O=S(=O)(c1cccc(Cl)c1)c1c[nH]c2c(N3CCNCC3)cccc12` gave a Ki in assay [1] of 0.316 nM.

In assay [1], `N#Cc1ccc2c(ccn2S(=O)(=O)c2cccc(Cl)c2)c1N1CCNCC1` had a Ki of 5.01 nM.

The compound `Cc1cn(S(=O)(=O)c2cccc(Cl)c2)c2cccc(N3CCNCC3)c12` had a Ki in assay [1] of 0.631 nM.

In turn, `O=S(=O)(c1ccccc1)n1ccc2c(N3CCNCC3)c(Cl)ccc21` showed a Ki in assay [1] of 1.58 nM.

Take `O=S(=O)(c1cccc(Cl)c1)n1ccc2c(N3CCNCC3)cccc21`: the Ki in assay [1] is 0.251 nM. Against the preceding compound, the Ki is about 6.3-fold lower.

`O=S(=O)(c1ccccc1Cl)n1ccc2c(N3CCNCC3)cccc21` gave a Ki in assay [1] of 0.398 nM. This Ki lies about 1.6-fold higher than the previous one.

In assay [2], `Cn1cc(S(=O)(=O)c2cccc(Cl)c2)c2cccc(N3CCNCC3)c21` gave an ED50 of 5 mg/kg. Moreover, the Ki in assay [1] is 2.51 nM.

In assay [1], `O=S(=O)(c1ccccn1)n1ccc2c(N3CCNCC3)c(Cl)ccc21` showed a Ki of 0.501 nM.

In assay [1], `O=S(=O)(c1ccccc1)c1csc2c(N3CCNCC3)cccc12` gave a Ki of 0.501 nM.

In turn, `O=S(=O)(c1ccc2ccccc2c1)n1ccc2c(N3CCNCC3)c(Cl)ccc21` had a Ki in assay [1] of 25.1 nM. Against the preceding compound, the Ki is about 50-fold higher.

In turn, `O=S(=O)(c1ccccc1)c1c[nH]c2c(N3CCNCC3)nccc12` gave a Ki in assay [1] of 25.1 nM.

Take `O=S(=O)(c1ccccc1)c1c[nH]c2c(N3CCNCC3)ccnc12`: the Ki in assay [1] was 7.94 nM. Against the preceding compound, the Ki is about 3.2-fold lower.

Take `Cc1cc2c(N3CCNCC3)cccc2n1S(=O)(=O)c1cccc(Cl)c1`: the Ki in assay [1] was 0.398 nM. Against the preceding compound, the Ki is about 20-fold lower.

For `O=S(=O)(c1ccccc1Cl)n1ccc2c(N3CCNCC3)c(Cl)ccc21`, the Ki in assay [1] was 1 nM.

In assay [1], `O=S(=O)(c1cccc(Cl)c1)n1ccc2c(N3CCNCC3)ccc(Cl)c21` gave a Ki of 0.316 nM.

In the case of `O=S(=O)(c1cccc(Cl)c1)n1ccc2c(N3CCNCC3)c(Cl)ccc21`, the ED50 in assay [2] is 3 mg/kg. Besides, the Ki was 12.6 nM in assay [3], 7.94 nM in assay [4] and 2.51 nM in assay [1]. Besides, the pKb in assay [5] worked out at 7.2.

As to `O=S(=O)(c1ccccn1)n1ccc2c(N3CCNCC3)cccc21`, in assay [1], the affinity, expressed as Ki, was 1 nM.

Compound `O=S(=O)(c1ccc(Cl)cc1)n1ccc2c(N3CCNCC3)c(Cl)ccc21` had a Ki in assay [1] of 6.31 nM.

The compound `O=S(=O)(c1ccccc1)c1coc2c(N3CCNCC3)cccc12` had a Ki in assay [1] of 1.26 nM.

On to `O=S(=O)(c1cccc(Cl)c1)n1cc(Cl)c2c(N3CCNCC3)cccc21`, for which the Ki in assay [1] was 0.316 nM.

`O=S(=O)(c1cccc2ccccc12)n1ccc2c(N3CCNCC3)c(Cl)ccc21` had a Ki in assay [1] of 7.94 nM.

In the case of `Cc1c(S(=O)(=O)n2ccc3c(N4CCNCC4)cccc32)sc2ccc(Cl)cc12`, in assay [1], the Ki is 3.16 nM. This Ki lies about 2.5-fold lower than the previous one.

Turning to `COc1ccc(NS(=O)(=O)c2sc3ccc(Cl)cc3c2C)cc1N1CCNCC1`, the ED50 in assay [6] turned out to be 11 mg/kg.
